ChEMBL document CHEMBL1134010, “Syntheses and antifungal activities of novel 3-amido bearing pseudomycin analogues” (Bioorg Med Chem Lett, 2001)
Converted amounts (≈) assume the structure as drawn. Positions of bridges follow the written chain, without caps; N, C: chain ends. Non-standard residues stand in square brackets, D forms with d. Residues, ends and D or L forms follow the SMILES beside them. Groups on a side chain read outwards from the residue. *: point of attachment. Tetradecanoyl(3R-OH) = CCCCCCCCCCC[C@@H](O)CC(=O)*; Asp(3S-OH) = N[C@H](C(=O)O)[C@H](O)C(=O)O; Thr(4-Cl) = N[C@H](C(=O)O)[C@H](O)CCl; aThr = C[C@H](O)[C@H](N)C(=O)O; dDab = NCC[C@@H](N)C(=O)O; Dab = NCC[C@H](N)C(=O)O; Dhb = C/C=C(\N)C(=O)O; X1 = CCN(CC)CCN*

Experiments:
Format in all cases: functional
[1] = tested on: Cryptococcus neoformans; experiment: In vitro minimum inhibitory concentration (MIC) against Cryptococcus neoformans.
How it was run: (§1)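 Tested against Candida albicans, Cryptococcus neoformans and Aspergillus fumigatus, with PSB as positive control. MIC is taken as the lowest drug concentration giving 90–100% inhibition of visible growth relative to drug-free controls.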

[2] = tested on: Candida albicans; experiment: In vitro minimum inhibitory concentration (MIC) against Candida albicans.; how it was run: as §1
[3] = tested on: Aspergillus fumigatus; experiment: In vitro minimum inhibitory concentration (MIC) against Aspergillus fumigatus.; how it was run: as §1
[4] = tested on: Candida albicans; experiment: In vivo efficacy against murine Candidiasis dosed four times by intraperitoneal administration post-infection using Reed and Muench method.; details: ip
How it was run: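 Systemic candidiasis in mice, with PSB and amphotericin B as positive controls. Analogues were given at 20, 10 and 5 mg/kg, four doses at 0, 4, 24 and 48 post-infection. ED50 is the dose giving 50% survival relative to untreated infected animals, calculated by the Reed and Muench method.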

C/C=C1\NC(=O)[C@H]([C@H](C)O)NC(=O)[C@H](CCN)NC(=O)[C@H](CCCCN)NC(=O)[C@H](CC(=O)N(C)CCN(C)C)NC(=O)[C@@H](CCN)NC(=O)[C@@H](NC(=O)C[C@H](O)CCCCCCCCCCC)COC(=O)[C@H]([C@H](O)CCl)NC(=O)[C@H]([C@H](O)C(=O)O)NC1=O
MIC [1]: < 0.01 µg/mL | MIC [2]: 5 µg/mL (≈ 3.87 µM) | MIC [3]: 20 µg/mL (≈ 15.5 µM) | ED50 [4]: 4 mg/kg

C/C=C1\NC(=O)[C@H]([C@@H](C)O)NC(=O)[C@H](CCN)NC(=O)[C@H](CCCCN)NC(=O)[C@H](CC(=O)N[C@@H](Cc2ccccc2)C(=O)OC)NC(=O)[C@@H](CCN)NC(=O)[C@@H](NC(=O)C[C@H](O)CCCCCCCCCCC)COC(=O)[C@H]([C@H](O)CCl)NC(=O)[C@H]([C@H](O)C(=O)O)NC1=O
MIC [1]: 1.25 µg/mL (≈ 0.913 µM) | MIC [2]: 1.25 µg/mL (≈ 0.913 µM) | MIC [3]: > 20 µg/mL | ED50 [4]: > 15 mg/kg

C/C=C1\NC(=O)[C@H]([C@H](C)O)NC(=O)[C@H](CCN)NC(=O)[C@H](CCCCN)NC(=O)[C@H](CC(=O)NCC)NC(=O)[C@@H](CCN)NC(=O)[C@@H](NC(=O)C[C@H](O)CCCCCCCCCCC)COC(=O)[C@H]([C@H](O)CCl)NC(=O)[C@H]([C@H](O)C(=O)O)NC1=O
MIC [1]: 0.156 µg/mL (≈ 0.126 µM) | MIC [2]: 0.625 µg/mL (≈ 0.506 µM) | MIC [3]: 20 µg/mL (≈ 16.2 µM)

C/C=C1\NC(=O)[C@H]([C@H](C)O)NC(=O)[C@H](CCN)NC(=O)[C@H](CCCCN)NC(=O)[C@H](CC(=O)NCCCN(C)C)NC(=O)[C@@H](CCN)NC(=O)[C@@H](NC(=O)C[C@H](O)CCCCCCCCCCC)COC(=O)[C@H]([C@H](O)CCl)NC(=O)[C@H]([C@H](O)C(=O)O)NC1=O
MIC [1]: < 0.01 µg/mL | MIC [2]: 10 µg/mL (≈ 7.74 µM) | MIC [3]: 10 µg/mL (≈ 7.74 µM) | ED50 [4]: < 5 mg/kg

C/C=C1\NC(=O)[C@H]([C@H](C)O)NC(=O)[C@H](CCN)NC(=O)[C@H](CCCCN)NC(=O)[C@H](CC(=O)N(C)C)NC(=O)[C@@H](CCN)NC(=O)[C@@H](NC(=O)C[C@H](O)CCCCCCCCCCC)COC(=O)[C@H]([C@H](O)CCl)NC(=O)[C@H]([C@H](O)C(=O)O)NC1=O
MIC [1]: < 0.01 µg/mL | MIC [2]: 10 µg/mL (≈ 8.1 µM) | MIC [3]: 10 µg/mL (≈ 8.1 µM) | ED50 [4]: < 4.5 mg/kg

C/C=C1\NC(=O)[C@H]([C@H](C)O)NC(=O)[C@H](CCN)NC(=O)[C@H](CCCCN)NC(=O)[C@H](CC(=O)NCCCCCCCN(C)C)NC(=O)[C@@H](CCN)NC(=O)[C@@H](NC(=O)C[C@H](O)CCCCCCCCCCC)COC(=O)[C@H]([C@H](O)CCl)NC(=O)[C@H]([C@H](O)C(=O)O)NC1=O
MIC [1]: < 0.01 µg/mL | MIC [2]: 10 µg/mL (≈ 7.42 µM) | MIC [3]: > 20 µg/mL | ED50 [4]: < 4 mg/kg

C/C=C1\NC(=O)[C@H]([C@H](C)O)NC(=O)[C@H](CCN)NC(=O)[C@H](CCCCN)NC(=O)[C@H](CC(=O)NCCCCCCCCCC)NC(=O)[C@@H](CCN)NC(=O)[C@@H](NC(=O)C[C@H](O)CCCCCCCCCCC)COC(=O)[C@H]([C@H](O)CCl)NC(=O)[C@H]([C@H](O)C(=O)O)NC1=O
MIC [1]: 1.25 µg/mL (≈ 0.928 µM) | MIC [2]: > 20 µg/mL | MIC [3]: > 20 µg/mL | ED50 [4]: > 20 mg/kg

C/C=C1\NC(=O)[C@H]([C@H](C)O)NC(=O)[C@H](CCN)NC(=O)[C@H](CCCCN)NC(=O)[C@H](CC(=O)NCCCCC)NC(=O)[C@@H](CCN)NC(=O)[C@@H](NC(=O)C[C@H](O)CCCCCCCCCCC)COC(=O)[C@H]([C@H](O)CCl)NC(=O)[C@H]([C@H](O)C(=O)O)NC1=O
MIC [1]: < 0.01 µg/mL | MIC [2]: 0.312 µg/mL (≈ 0.244 µM) | MIC [3]: > 20 µg/mL | ED50 [4]: 8.5 mg/kg

C/C=C1\NC(=O)[C@H]([C@H](C)O)NC(=O)[C@H](CCN)NC(=O)[C@H](CCCCN)NC(=O)[C@H](CC(=O)NCCCCCCCC)NC(=O)[C@@H](CCN)NC(=O)[C@@H](NC(=O)C[C@H](O)CCCCCCCCCCC)COC(=O)[C@H]([C@H](O)CCl)NC(=O)[C@H]([C@H](O)C(=O)O)NC1=O
MIC [1]: 0.625 µg/mL (≈ 0.474 µM) | MIC [2]: 20 µg/mL (≈ 15.2 µM) | MIC [3]: > 20 µg/mL | ED50 [4]: > 20 mg/kg

C/C=C1\NC(=O)[C@H]([C@H](C)O)NC(=O)[C@H](CCN)NC(=O)[C@H](CCCCN)NC(=O)[C@H](CC(=O)NCC(=O)OC)NC(=O)[C@@H](CCN)NC(=O)[C@@H](NC(=O)C[C@H](O)CCCCCCCCCCC)COC(=O)[C@H]([C@H](O)CCl)NC(=O)[C@H]([C@H](O)C(=O)O)NC1=O ({Tetradecanoyl(3R-OH)}-S[dDab]D([Gly-OMe])K[Dab][aThr][Dhb][Asp(3S-OH)][Thr(4-Cl)]; ester 1-C)
MIC [1]: 0.01 µg/mL (≈ 0.00782 µM) | MIC [2]: 1 µg/mL (≈ 0.782 µM) | MIC [3]: 20 µg/mL (≈ 15.6 µM) | ED50 [4]: < 5 mg/kg

C/C=C1\NC(=O)[C@H]([C@H](C)O)NC(=O)[C@H](CCN)NC(=O)[C@H](CCCCN)NC(=O)[C@H](CC(=O)NCCCCN(C)C)NC(=O)[C@@H](CCN)NC(=O)[C@@H](NC(=O)C[C@H](O)CCCCCCCCCCC)COC(=O)[C@H]([C@H](O)CCl)NC(=O)[C@H]([C@H](O)C(=O)O)NC1=O
MIC [1]: < 0.01 µg/mL | MIC [2]: 20 µg/mL (≈ 15.3 µM) | MIC [3]: 5 µg/mL (≈ 3.83 µM) | ED50 [4]: < 5 mg/kg

C/C=C1\NC(=O)[C@H]([C@H](C)O)NC(=O)[C@H](CCN)NC(=O)[C@H](CCCCN)NC(=O)[C@H](CC(=O)NCCN(CC)CC)NC(=O)[C@@H](CCN)NC(=O)[C@@H](NC(=O)C[C@H](O)CCCCCCCCCCC)COC(=O)[C@H]([C@H](O)CCl)NC(=O)[C@H]([C@H](O)C(=O)O)NC1=O ({Tetradecanoyl(3R-OH)}-S[dDab]D(X1)K[Dab][aThr][Dhb][Asp(3S-OH)][Thr(4-Cl)]; ester 1-C)
MIC [1]: < 0.01 µg/mL | MIC [2]: 10 µg/mL (≈ 7.66 µM) | MIC [3]: 10 µg/mL (≈ 7.66 µM) | ED50 [4]: 4.9 mg/kg

C/C=C1\NC(=O)[C@H]([C@@H](C)O)NC(=O)[C@H](CCN)NC(=O)[C@H](CCCCN)NC(=O)[C@H](CC(=O)N[C@@H](CCCN=C(N)N)C(=O)OC)NC(=O)[C@@H](CCN)NC(=O)[C@@H](NC(=O)C[C@H](O)CCCCCCCCCCC)COC(=O)[C@H]([C@H](O)CCl)NC(=O)[C@H]([C@H](O)C(=O)O)NC1=O
MIC [1]: 0.01 µg/mL (≈ 0.00726 µM) | MIC [2]: 5 µg/mL (≈ 3.63 µM) | MIC [3]: > 20 µg/mL | ED50 [4]: < 5 mg/kg

C/C=C1\NC(=O)[C@H]([C@H](C)O)NC(=O)[C@H](CCN)NC(=O)[C@H](CCCCN)NC(=O)[C@H](CC(=O)NC)NC(=O)[C@@H](CCN)NC(=O)[C@@H](NC(=O)C[C@H](O)CCCCCCCCCCC)COC(=O)[C@H]([C@H](O)CCl)NC(=O)[C@H]([C@H](O)C(=O)O)NC1=O
MIC [1]: 0.312 µg/mL (≈ 0.256 µM) | MIC [2]: 5 µg/mL (≈ 4.1 µM) | MIC [3]: > 20 µg/mL | ED50 [4]: 7.4 mg/kg

C/C=C1\NC(=O)[C@H]([C@H](C)O)NC(=O)[C@H](CCN)NC(=O)[C@H](CCCCN)NC(=O)[C@H](CC(=O)NCCCCCCCCC)NC(=O)[C@@H](CCN)NC(=O)[C@@H](NC(=O)C[C@H](O)CCCCCCCCCCC)COC(=O)[C@H]([C@H](O)CCl)NC(=O)[C@H]([C@H](O)C(=O)O)NC1=O
MIC [1]: 5 µg/mL (≈ 3.75 µM) | MIC [2]: 20 µg/mL (≈ 15 µM) | MIC [3]: > 20 µg/mL | ED50 [4]: > 20 mg/kg

C/C=C1\NC(=O)[C@H]([C@H](C)O)NC(=O)[C@H](CCN)NC(=O)[C@H](CCCCN)NC(=O)[C@H](CC(=O)NCCC(C)C)NC(=O)[C@@H](CCN)NC(=O)[C@@H](NC(=O)C[C@H](O)CCCCCCCCCCC)COC(=O)[C@H]([C@H](O)CCl)NC(=O)[C@H]([C@H](O)C(=O)O)NC1=O
MIC [1]: < 0.01 µg/mL | MIC [2]: 0.312 µg/mL (≈ 0.244 µM) | MIC [3]: > 20 µg/mL | ED50 [4]: 10.9 mg/kg

C/C=C1\NC(=O)[C@H]([C@H](C)O)NC(=O)[C@H](CCN)NC(=O)[C@H](CCCCN)NC(=O)[C@H](CC(=O)NCCCCCCN(C)C)NC(=O)[C@@H](CCN)NC(=O)[C@@H](NC(=O)C[C@H](O)CCCCCCCCCCC)COC(=O)[C@H]([C@H](O)CCl)NC(=O)[C@H]([C@H](O)C(=O)O)NC1=O
MIC [1]: < 0.01 µg/mL | MIC [2]: 5 µg/mL (≈ 3.75 µM) | MIC [3]: 20 µg/mL (≈ 15 µM) | ED50 [4]: < 5 mg/kg

C/C=C1\NC(=O)[C@H]([C@H](C)O)NC(=O)[C@H](CCN)NC(=O)[C@H](CCCCN)NC(=O)[C@H](CC(=O)NCCCC)NC(=O)[C@@H](CCN)NC(=O)[C@@H](NC(=O)C[C@H](O)CCCCCCCCCCC)COC(=O)[C@H]([C@H](O)CCl)NC(=O)[C@H]([C@H](O)C(=O)O)NC1=O
MIC [1]: < 0.01 µg/mL | MIC [2]: 5 µg/mL (≈ 3.96 µM) | MIC [3]: 20 µg/mL (≈ 15.8 µM) | ED50 [4]: 5.9 mg/kg

C/C=C1\NC(=O)[C@H]([C@H](C)O)NC(=O)[C@H](CCN)NC(=O)[C@H](CCCCN)NC(=O)[C@H](CC(=O)NCCCCCC)NC(=O)[C@@H](CCN)NC(=O)[C@@H](NC(=O)C[C@H](O)CCCCCCCCCCC)COC(=O)[C@H]([C@H](O)CCl)NC(=O)[C@H]([C@H](O)C(=O)O)NC1=O
MIC [1]: 0.156 µg/mL (≈ 0.121 µM) | MIC [2]: 5 µg/mL (≈ 3.87 µM) | MIC [3]: > 20 µg/mL | ED50 [4]: > 12 mg/kg

C/C=C1\NC(=O)[C@H]([C@@H](C)O)NC(=O)[C@H](CCN)NC(=O)[C@H](CCCCN)NC(=O)[C@H](CC(=O)N[C@@H](Cc2c[nH]cn2)C(=O)OC)NC(=O)[C@@H](CCN)NC(=O)[C@@H](NC(=O)C[C@H](O)CCCCCCCCCCC)COC(=O)[C@H]([C@H](O)CCl)NC(=O)[C@H]([C@H](O)C(=O)O)NC1=O
MIC [1]: < 0.01 µg/mL | MIC [2]: 0.312 µg/mL (≈ 0.23 µM) | MIC [3]: 20 µg/mL (≈ 14.7 µM) | ED50 [4]: < 5 mg/kg
